From ChEMBL document CHEMBL1129794, “Synthesis and evaluation of 2-[(5-methylbenz-1-ox-4-azin-6-yl)imino]imidazoline, a potent, peripherally acting alpha 2 adrenoceptor agonist” (J Med Chem, 1996)

Legend:
[1] = target: T1, Adrenergic receptor alpha-2 (Homo sapiens, UniProt P08913+P18825+P18089); experiment: Compound was tested for concentration that produced 50% contractile response relative to maximum response to norepinephrine for Alpha-2 adrenergic receptor in rabbit vas deferens; format: functional, tissue-based, Oryctolagus cuniculus; details: target entry is the homologue from another species
T1 sequence (P08913 whole entry): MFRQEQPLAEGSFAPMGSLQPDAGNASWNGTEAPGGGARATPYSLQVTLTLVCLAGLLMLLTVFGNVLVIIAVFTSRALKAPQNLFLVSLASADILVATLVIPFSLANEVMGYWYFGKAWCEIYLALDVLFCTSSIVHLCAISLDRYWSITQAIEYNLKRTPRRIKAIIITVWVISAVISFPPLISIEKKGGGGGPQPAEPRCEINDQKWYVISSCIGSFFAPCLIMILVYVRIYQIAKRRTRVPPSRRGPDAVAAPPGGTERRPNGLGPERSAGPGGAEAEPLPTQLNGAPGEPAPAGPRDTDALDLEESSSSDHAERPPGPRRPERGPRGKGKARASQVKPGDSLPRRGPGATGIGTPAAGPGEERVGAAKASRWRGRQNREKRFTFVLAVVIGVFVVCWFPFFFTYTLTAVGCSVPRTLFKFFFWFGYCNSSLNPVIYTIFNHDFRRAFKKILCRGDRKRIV
T1 sequence (P18825 whole entry): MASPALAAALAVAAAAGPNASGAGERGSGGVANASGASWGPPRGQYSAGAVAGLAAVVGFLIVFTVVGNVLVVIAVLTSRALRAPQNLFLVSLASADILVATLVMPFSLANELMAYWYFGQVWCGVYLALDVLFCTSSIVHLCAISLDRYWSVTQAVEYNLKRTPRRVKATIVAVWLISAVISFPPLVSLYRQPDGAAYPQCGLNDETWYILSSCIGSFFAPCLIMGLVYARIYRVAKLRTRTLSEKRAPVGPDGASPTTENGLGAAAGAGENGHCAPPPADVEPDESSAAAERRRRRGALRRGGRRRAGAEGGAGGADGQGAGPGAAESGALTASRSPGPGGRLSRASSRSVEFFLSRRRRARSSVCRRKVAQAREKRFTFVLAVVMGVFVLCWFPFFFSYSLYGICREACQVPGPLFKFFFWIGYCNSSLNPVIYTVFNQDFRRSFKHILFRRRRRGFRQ
T1 sequence (P18089 whole entry): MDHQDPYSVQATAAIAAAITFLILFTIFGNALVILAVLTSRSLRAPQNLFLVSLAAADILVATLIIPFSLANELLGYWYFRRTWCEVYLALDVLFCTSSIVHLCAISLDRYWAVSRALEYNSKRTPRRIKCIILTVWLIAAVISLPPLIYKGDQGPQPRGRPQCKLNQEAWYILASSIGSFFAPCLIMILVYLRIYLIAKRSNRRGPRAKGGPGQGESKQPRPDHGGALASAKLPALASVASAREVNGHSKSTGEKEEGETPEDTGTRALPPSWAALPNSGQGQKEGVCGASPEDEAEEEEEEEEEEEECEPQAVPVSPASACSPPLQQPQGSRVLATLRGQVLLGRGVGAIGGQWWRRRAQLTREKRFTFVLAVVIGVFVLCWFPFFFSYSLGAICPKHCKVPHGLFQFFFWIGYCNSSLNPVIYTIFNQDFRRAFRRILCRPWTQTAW

[2] = target: T2, Adrenergic receptor alpha-1 (Homo sapiens, UniProt P35348+P25100+P35368); experiment: Compound was tested for binding affinity based on dissociation constant of Alpha-1 adrenergic receptor; format: protein assay
T2 sequence (P35348 whole entry): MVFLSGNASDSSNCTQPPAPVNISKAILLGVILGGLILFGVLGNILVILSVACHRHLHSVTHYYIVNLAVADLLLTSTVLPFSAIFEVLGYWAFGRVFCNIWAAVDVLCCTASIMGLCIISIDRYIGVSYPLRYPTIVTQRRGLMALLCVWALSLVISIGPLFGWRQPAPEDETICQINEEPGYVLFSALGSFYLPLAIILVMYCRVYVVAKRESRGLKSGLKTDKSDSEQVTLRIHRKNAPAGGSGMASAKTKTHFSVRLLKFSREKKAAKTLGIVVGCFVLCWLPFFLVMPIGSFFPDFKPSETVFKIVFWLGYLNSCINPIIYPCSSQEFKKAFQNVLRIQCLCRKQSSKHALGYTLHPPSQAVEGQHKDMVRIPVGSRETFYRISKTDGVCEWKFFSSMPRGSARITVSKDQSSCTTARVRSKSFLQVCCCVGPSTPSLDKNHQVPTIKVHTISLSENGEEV
T2 sequence (P25100 whole entry): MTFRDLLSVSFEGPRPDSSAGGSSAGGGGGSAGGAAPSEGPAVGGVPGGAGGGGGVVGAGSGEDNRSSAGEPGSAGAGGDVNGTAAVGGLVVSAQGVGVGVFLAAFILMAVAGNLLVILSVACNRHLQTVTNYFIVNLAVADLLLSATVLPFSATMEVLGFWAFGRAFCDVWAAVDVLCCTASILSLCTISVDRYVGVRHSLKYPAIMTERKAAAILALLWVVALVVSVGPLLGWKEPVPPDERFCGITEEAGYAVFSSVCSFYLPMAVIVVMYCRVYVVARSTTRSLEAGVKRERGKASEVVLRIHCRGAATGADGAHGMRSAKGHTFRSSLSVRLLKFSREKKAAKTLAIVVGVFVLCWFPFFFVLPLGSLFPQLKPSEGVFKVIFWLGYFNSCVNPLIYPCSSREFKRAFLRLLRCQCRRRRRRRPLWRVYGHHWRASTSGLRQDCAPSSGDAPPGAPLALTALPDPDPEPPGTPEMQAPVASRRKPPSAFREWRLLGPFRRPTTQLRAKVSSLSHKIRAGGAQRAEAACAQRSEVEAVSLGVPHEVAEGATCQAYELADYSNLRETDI
T2 sequence (P35368 whole entry): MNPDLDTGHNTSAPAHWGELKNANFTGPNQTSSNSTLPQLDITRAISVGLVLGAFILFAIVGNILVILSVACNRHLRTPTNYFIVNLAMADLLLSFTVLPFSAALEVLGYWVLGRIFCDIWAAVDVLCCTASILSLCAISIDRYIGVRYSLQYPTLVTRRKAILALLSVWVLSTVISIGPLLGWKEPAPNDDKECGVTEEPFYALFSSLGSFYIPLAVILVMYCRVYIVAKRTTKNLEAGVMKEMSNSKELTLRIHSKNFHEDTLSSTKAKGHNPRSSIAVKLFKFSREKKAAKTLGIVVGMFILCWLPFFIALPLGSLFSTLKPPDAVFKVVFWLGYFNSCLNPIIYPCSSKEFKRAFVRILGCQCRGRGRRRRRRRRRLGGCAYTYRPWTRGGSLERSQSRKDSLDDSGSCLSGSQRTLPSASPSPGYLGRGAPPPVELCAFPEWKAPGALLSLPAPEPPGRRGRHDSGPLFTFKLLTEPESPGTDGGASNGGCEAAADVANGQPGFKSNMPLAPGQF

[3] = pKa value determined in the presence of the partition solvent for guanidine subunit.; format: physicochemical
Outline: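 Potentiometric titration: compound dissolved, solution titrated to predetermined final pH; pKa measured in water and again with octanol or dodecane added before titration; log P derived from shift between aqueous pKa and pKa in presence of partition solvent.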

[4] = target: T3, Alpha-2C adrenergic receptor (Homo sapiens, UniProt P18825); experiment: Compound was tested in vitro for binding affinity against Alpha-2C adrenergic receptor from cloned human C-2 receptor transfected into Chinese hamster ovary (CHO) cells; format: cell-based
T3 sequence (P18825 whole entry): T1 sequence (P18825 whole entry)
Outline: (§1)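 Membrane binding using cloned receptors expressed in transfected CHO cells: alpha-2A human C-10, alpha-2B rat RNG, alpha-2C human C-2.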

[5] = target: T4, Alpha-2A adrenergic receptor (Homo sapiens, UniProt P08913); experiment: Compound was tested in vitro for binding affinity against Alpha-2A adrenergic receptor from cloned human C-10 receptor transfected into Chinese hamster ovary (CHO) cells; format: cell-based; outline: as §1
T4 sequence (P08913 whole entry): T1 sequence (P08913 whole entry)

[6] = target: T5, Alpha-2B adrenergic receptor (Rattus norvegicus, UniProt P19328); experiment: Compound was tested in vitro for binding affinity against Alpha-2B adrenergic receptor from cloned rat RNG receptor transfected into Chinese hamster ovary (CHO) cells; format: cell-based; outline: as §1
T5 sequence (P19328 whole entry): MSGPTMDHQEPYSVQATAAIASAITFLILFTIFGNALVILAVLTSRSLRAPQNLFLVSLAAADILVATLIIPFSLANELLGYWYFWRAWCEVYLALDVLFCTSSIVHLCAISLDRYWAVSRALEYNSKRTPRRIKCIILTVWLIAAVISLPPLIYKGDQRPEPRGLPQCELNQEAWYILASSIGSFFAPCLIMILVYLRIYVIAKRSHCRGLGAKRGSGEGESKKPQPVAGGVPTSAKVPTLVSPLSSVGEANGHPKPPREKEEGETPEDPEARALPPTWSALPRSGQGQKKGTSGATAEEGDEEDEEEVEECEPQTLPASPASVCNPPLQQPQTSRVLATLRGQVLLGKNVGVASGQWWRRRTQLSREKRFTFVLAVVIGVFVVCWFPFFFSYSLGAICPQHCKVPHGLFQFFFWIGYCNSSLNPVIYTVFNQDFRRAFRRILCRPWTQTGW

SMILES: Cc1c(NC2=NCCN2)ccc2c1NCCO2
- EC50 [1]: 1.2 nM
- Ki [2]: 470 nM
- pKa [3]: 11.1

SMILES: Cc1c(NC2=NCCN2)ccc2nccnc12
- EC50 [1]: 0.26 nM
- Ki [4]: 27 nM
- Ki [5]: 2 nM
- Ki [6]: 17 nM
- pKa [3]: 9.4

SMILES: Cc1c(NC2=NCCN2)ccc2c1NCCN2
- EC50 [1]: 3.5 nM
- Ki [4]: 120 nM
- pKa [3]: 11.3

SMILES: Nc1cc(Cl)c(N=C2NCCN2)c(Cl)c1 [APRACLONIDINE]
- Ki [2]: 180 nM
- Ki [4]: 30 nM
